# Screening data deposited in PubChem by several laboratories.
# An excerpt weighted towards active compounds, which were near 1.8% of everything screened.
# APJ antag: APJ receptor antagonism; AID 2521; CHO-K1 APJ beta-arrestin complementation, luminescence; 330,000 tested, 0.32% active; inhibition, % at 20 µM; P35414;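 active = inhibition above about 40% at 20 µM, limit read from the data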;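 note: cells challenged with 10 nM apelin-13 agonist together with compound; plate controls were apelin-13 plus DMSO wells for no effect and DMSO wells lacking apelin-13 for full effect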
# CCR6 antag: blocks CCL20-driven beta-arrestin recruitment at human CCR6; P51684; inhibition, % at 20 µM; AID 493098; 340,000 tested, 0.49% active; CHO-K1 CCR6 PathHunter beta-arrestin, luminescence, CCL20-stimulated;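 active = compounds whose inhibition of the agonist-driven luminescence signal at 20 µM reaches about 50%, limit read from the data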;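 note: cells stimulated with CCL20 at 14 nM final; plate controls were DMSO with CCL20 for no effect and DMSO without agonist for full effect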
# CXCR6 block: blocks human CXCR6 beta-arrestin recruitment. inhibition, % at 20 µM. 360,000 tested, 0.36% active. CHO-K1 PathHunter CXCR6 beta-arrestin, luminescence. O00574; in the data active = inhibition above about 34%, passing the limit was not always enough;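 note: antagonist mode with CXCL16 agonist at 10 nM final; 0% = 10 nM CXCL16 with DMSO and 100% = unstimulated wells without agonist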
# APJ agonist: APJ receptor agonism; CHO-K1 APJ PathHunter beta-arrestin, luminescence; 0% DMSO wells, 100% apelin; P35414; activation, % at 20 µM; 330,000 tested, 0.11% active;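 active = activation more than six SD over the plate average, tested at 20 µM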;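 note: 0% = DMSO alone and 100% = apelin-13 at 10 nM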
#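 Test system – PathHunter CHO-K1 APJ (AGTRL-1) beta-arrestin reporter cells · Input – 1000 cells/well · Compound – single test compound dose, 20 µM final, 1% DMSO · Times – compound stimulation 90 min at 25 °C, detection 60 min · Technique – beta-gal luminescence · Read-out basis – APJ–arrestin association signal · Control set – negative DMSO alone, positive Apelin-13 at 10 nM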
# EBI2 block: EBI2 (human) antagonism; AID 651636; inhibition, % at 5 µM; 360,000 tested, 0.81% active; P32249; EBI2 beta-arrestin recruitment, luminescence, 7a,25-OHC stimulated; in the data active = inhibition above about 38%;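 note: enzyme fragment complementation signal reports receptor beta-arrestin coupling in cells; 0% = agonist plus DMSO wells and 100% = wells without agonist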
# Target sequence (P32249 whole entry, looked up, the tested form may be a part): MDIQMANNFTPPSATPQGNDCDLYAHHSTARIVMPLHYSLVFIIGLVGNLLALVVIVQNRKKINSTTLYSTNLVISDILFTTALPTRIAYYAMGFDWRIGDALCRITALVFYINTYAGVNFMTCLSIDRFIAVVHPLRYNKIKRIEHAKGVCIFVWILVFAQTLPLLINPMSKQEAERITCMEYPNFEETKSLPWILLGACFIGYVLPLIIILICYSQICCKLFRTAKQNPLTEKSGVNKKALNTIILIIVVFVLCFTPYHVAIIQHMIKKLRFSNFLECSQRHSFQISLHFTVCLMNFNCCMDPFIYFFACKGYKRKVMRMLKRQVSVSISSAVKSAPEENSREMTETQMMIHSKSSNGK
# B2AR ag: agonists of human beta-2 adrenergic receptor inducing internalization | P07550 | Am2.2-beta2AR cells, FAP receptor internalization, flow cytometry | response, % (concentration not given with the values) | 340,000 tested, 0.43% active | AID 504454;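 active = response above a set limit, near 3 SD of response in nonfluorescent compounds, cut at about 42% in these data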
# EBI2 antag conf: confirmation of human EBI2 receptor antagonists | shares compounds with EBI2 block | EBI2 beta-arrestin luminescence, 7a,25-OHC antagonism | 2,400 tested, 29% active | AID 651997 | inhibition, % at 5 µM;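 active = inhibition of at least 50%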
# EBI2 ag: EBI2 agonism counter-screen; shares compounds with EBI2 block; activation, % at 5 µM; EBI2-expressing cells, agonist mode, luminescence, 60 min; 0% vehicle, 100% 7α,25-dihydroxycholesterol control; 2,400 tested, under 10 active;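 active = activation of at least 50%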
# bGal cs: counter-screen for EBI2 antagonists: E. coli beta-galactosidase inhibition; shares compounds with EBI2 block; purified beta-galactosidase, luminescent Galacton Star, 15 min; inhibition, % at 5 µM; 2,400 tested, 1% active;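 active = replicate-average signal at least 3 plate SD below neutral wells, shown as high inhibition, flagging enzyme-inhibiting false positives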;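 note: 0% = DMSO wells with enzyme and 100% = wells lacking enzyme; higher means stronger loss of beta-gal luminescence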
# The depositor's hits bear a star; / = no result given.
SMILES,APJ antag,CCR6 antag,CXCR6 block,APJ agonist,EBI2 block,B2AR ag,EBI2 antag conf,EBI2 ag,bGal cs
COc1ccccc1OCC(=O)N1CCN(Cc2ccc3c(c2)OCO3)CC1,11,4,-1,0,0,-7,/,/,/
COC(=O)C1=C(c2ccccc2OCc2ccccc2)C[C@@H]2CC[C@H]1N2C(=O)NCc1ccc(Cl)cc1,14,20,12,-1,44*,2,20,-1,-5
O=C(COc1ccc(Cl)cc1)N1CCN(C2CCCC2)CC1,13,3,5,-1,89*,-2,67*,-1,-13
O=C(COc1ccccc1)N1CCN(CC2CC3C=CC2C3)CC1 (stereo not drawn),6,5,-8,-2,42,0,/,/,/
CC1=C(C)CN2CC(C#N)=C(N)C2C1 (stereo not drawn),/,/,-3,/,-14,/,/,/,/
C[CH2][Hg][S]c1ccccc1C(=O)O,9,24,24,10,1,35,/,/,/
Cc1ccsc1C(=O)C1CCCN(Cc2ccc(-n3cccn3)cc2)C1 (stereo not drawn),10,13,-6,-2,-18,-10,/,/,/
O=C(COc1ccc(Cl)cc1)N1CCN(Cc2ccccc2)CC1,15,5,-6,2,91*,-3,66*,-1,-5
O=C(C1CCN(c2nc3ccc(Br)cc3s2)CC1)N1CCC2(CC1)OCCO2,-3,12,5,-1,56*,-5,12,0,0
CCOC(=O)[C@]12Cc3cc(OC)ccc3[C@H]1N(Cc1ccccc1)C(=O)c1cc(F)c(F)cc12,/,5,17,/,40*,-2,23,-2,-8
O=[N+]([O-])c1c(Cl)c(Cl)c(Cl)c(Cl)c1Cl,/,-11,-17,/,-19,4,/,/,/
COc1cc2c(c(OC)c1OC)-c1ccc(SC)c(=O)cc1C(N)CC2 (stereo not drawn),/,1,0,/,-12,9,/,/,/
Cc1ccc(OCC(=O)N2CCN(Cc3ccc4c(c3)OCO4)CC2)cc1,-26,-2,-2,-1,88*,-2,61*,0,10
CCOC(=O)[C@]12Cc3cc(C)ccc3[C@H]1N(C(C)C)C(=O)c1ccccc12,/,/,6,/,-20,/,/,/,/
Cc1ccc(OCC(=O)N2CCN(Cc3ccc([N+](=O)[O-])cc3)CC2)cc1,2,4,-13,-1,94*,0,71*,1,11
Cc1ccc(OCC(=O)N2CCN(CC3CC4C=CC3C4)CC2)cc1 (stereo not drawn),17,18,-6,-2,84*,-2,62*,-1,-5
COc1ccc(OCC(=O)N2CCN(Cc3ccc4c(c3)OCO4)CC2)cc1,17,7,-1,-1,86*,9,59*,0,9
Cc1ccc(N(C)C(=O)Oc2ccc(C(=O)c3ccc(Cl)cc3)cc2)cc1,11,-2,12,-2,78*,2,44,-1,-17
COC(=O)C1=C(c2ccc(-c3ccccc3)c(F)c2)C[C@@H]2CC[C@H]1N2C(=O)NCCc1ccccc1,0,0,2,0,44*,1,20,0,5
COc1ccc(-n2c(/C=C/c3ccc(O)cc3)nc3ccccc3c2=O)cc1,3,12,11,-1,0,5,/,/,/
O=C(COc1ccccc1)N1CCN(CC2CC=CCC2)CC1 (stereo not drawn),1,8,1,2,68*,-2,34,0,8
COc1cc(OC)c(OC)cc1CN1CCN(C(=O)COc2ccc3ccccc3c2)CC1,-22,-13,0,-3,71*,-3,41,-1,-11
CC(=O)N(C)CC#CCN1CCCC(CO)C1 (stereo not drawn),3,0,-2,6,-3,6,/,/,/
COc1ccc(OCC(=O)N2CCN(Cc3ccc(SC)cc3)CC2)cc1,8,2,-4,-3,71*,4,50*,0,-3
CC[N+](CC)(CC)CCCOC(=O)C(O)(c1ccccc1)C1CCCCC1 (stereo not drawn),7,5,1,-4,-9,0,/,/,/
SMILES,APJ antag,CCR6 antag,CXCR6 block,APJ agonist,EBI2 block,B2AR ag,EBI2 antag conf,EBI2 ag,bGal cs
C#CCCC[C@@H]1OC(=O)CNC(=O)C([C@@H](C)CC)NC(=O)[C@@H]2CCCN2C(=O)C([C@@H](C)CC)OC(=O)[C@H](Cc2ccccc2)N(C)C(=O)[C@H](C(C)C)NC(=O)C1(C)C (stereo partly drawn),/,/,34,/,9,/,/,/,/
CCOc1ccc(-n2c(-c3cccs3)nc3ccccc3c2=O)cc1,14,19,17,-4,11,-14,/,/,/
Cc1ccc(O)c(C(=O)c2cc(C(=O)NCc3ccccc3)c(=O)n(Cc3ccccc3)c2)c1,6,-2,12,-5,42*,0,16,0,3
COc1ccc(N2C(=O)/C(=C/c3cccs3)C(=O)NC2=S)cc1,9,48,-8,-1,-2,4,/,/,/
COC(=O)C1=C(c2ccc(-c3ccccc3)c(F)c2)C[C@@H]2CC[C@H]1N2C(=O)NCCOc1ccc(OC)cc1,7,12,12,-2,54*,-1,20,-2,-1
CC(C)NS(=O)(=O)c1ccc(OCC(=O)N2CCN(Cc3ccccc3)CC2)cc1,-3,7,6,5,5,7,/,/,/
COc1cccc(CN2CCN(C(=O)COc3ccc4ccccc4c3)CC2)c1,-25,21,-7,2,95*,-5,74*,-1,-9
CC1=NNC(=O)C1Br (stereo not drawn),/,-19,-13,/,-5,0,/,/,/
CCOC(=O)NC1CCc2cc(OC)c(OC)c(OC)c2-c2ccc(OC)c(=O)cc21 (stereo not drawn),/,3,0,/,-34,10,/,/,/
Cc1nc2cc(C(F)(F)F)ccc2n1C1CCN(Cc2nnnn2CCc2ccccc2)CC1,-12,-3,-4,-4,37*,-1,45,1,3
COC(=O)C1=C(c2ccc(F)cc2OCc2ccccc2)C[C@@H]2CC[C@H]1N2C(=O)NCCOc1ccc(OC)cc1,5,20,14,-4,48*,6,40,0,0
